This note sets out measurements from paper PMC8387982 (ACS Omega, 2021).

The subject of one data set is P. aeruginosa ATCC 27853. Nature of the data set: Checkerboard FIC with conventional antibiotics. The class given is cell-based, Pseudomonas aeruginosa. The following applies: in combination with rifampicin. In a few lines: (§1)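 Checkerboard assay: test compound and antibiotic mixed at 2× their MICs, then 2-fold serial dilutions made in MHB. Equal volume of bacteria (1×10^6 CFU/mL) added and incubated 18–24 h at 37 °C. Growth read as in the MIC assay. FIC = (MIC peptide in combination/MIC peptide alone) + (MIC antibiotic in combination/MIC antibiotic alone). Interpretation: ≤0.5 synergy; 0.5–1 additive; 1.0–<4.0 indifference; ≥4 antagonism.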

A further data set concerns E. coli ATCC 25922. Nature of the data set: Checkerboard FIC with conventional antibiotics. In kind it is cell-based, Escherichia coli. Summed up: as §1
Data set [1] has as its system K. pneumoniae ATCC 700603. As to the kind of experiment: Checkerboard FIC with conventional antibiotics. The class given is cell-based, Klebsiella pneumoniae. In a few lines: as §1
In data set [2] the test system is bacteria (S. aureus, B. subtilis, E. coli, P. aeruginosa, K. pneumoniae). Nature of the data set: Geometric mean of the peptide MICs. The class given is cell-based. To be noted: over the five bacterial strains. Summed up: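 Broth microdilution: single colony grown in MHB at 37 °C for 16–24 h. Log-phase culture diluted to 1×10^6 CFU/mL and mixed with equal volumes of serially diluted test compound. […] At least three independent experiments, each with three technical replicates. Geometric mean of MICs across strains computed.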

Another data set deals with human erythrocytes. Nature of the data set: Hemolytic assay. The class given is cell-based. To be noted: concentration causing 10% hemolysis of erythrocytes; 1 h, 37 °C.
Data set [3] relates to human glomerular mesangial cell (GMC) line. As to the kind of experiment: MTT cytotoxicity assay. The class given is cell-based. To be noted: read-out: IC50 for GMC, 12 h, peptides 1-256 μM. Summed up:
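MTT assay: human GMC cells seeded at 1.0×10^4 cells/well and exposed to test compound (1–256 μM) for 12 h at 37 °C, 5% CO2. Then 0.5 mg/mL MTT added for 4 h at 37 °C; formazan dissolved in DMSO and read at 570 nm. At least three independent experiments, each with three technical replicates.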
A general note: Tetrazolium assays rely on reduction of a dye to a coloured formazan, in cell work by metabolically active cells.

Data set [4] in a line: Circular dichroism, α-helical content. The class given is physicochemical. Summed up: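 CD spectra recorded at 25 °C in a 1.0 mm quartz cell over 190–260 nm (50 nm/min, 1 nm bandwidth, 1 s response). Test compound at 50 μM final in deionized water or 50% TFE. Observed ellipticity corrected for buffer and converted to mean residue ellipticity using peptide concentration, path length and residue number.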
For orientation: CD spectra are sensitive to the conformation of chiral molecules.

A value given as a limit tells only on which side of the number the result lay.

For polymyxin B, the FIC in the data set with P. aeruginosa ATCC 27853 is listed as 0.3125; in the data set on E. coli ATCC 25922 (in combination with gentamicin), 0.3125; in the data set on E. coli ATCC 25922 (in combination with rifampicin), 0.125; in data set [1] (in combination with gentamicin), 0.5; in data set [1] (in combination with rifampicin) it was 0.3125.
Take H-GLLKRIKTLL-NH2 [Anoplin]: the “GM (geometric mean of the peptide MICs)” value in data set [2] is 48.50 µM. Besides, the “MHC (minimum hemolytic concentration)” value in the data set with human erythrocytes was over 256 µM. Further, the IC50 – broadly, the midpoint of a concentration-inhibition curve – in data set [3] is over 256 µM. For the same substance, in data set [4] (CD, 50 μM peptide, 50% TFE, 25 °C), the “α-helix in 50% TFE” value came to 82.64%. The substance further returned a α-helix in water in data set [4] (CD, 50 μM peptide, deionized water, 25 °C) of 14.03%. Besides, the “α-helical structure in water (CD)” value in data set [4] (water environment, result in words) is reported as “did not show a α-helical structure”.
